Three compounds from ChEMBL document CHEMBL4393654, “Discovery and Early Clinical Development of an Inhibitor of 5-Lipoxygenase Activating Protein (AZD5718) for Treatment of Coronary Artery Disease” (J Med Chem, 2019) can be followed below.

Series [1] can be described thus: Octanol-phosphate buffer partition co-efficient, log D of the compound at pH 7.4 after 2 hrs by LC-MS/MS-based shake flask method. Format: physicochemical. In a few lines: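 Distribution between octanol and water at pH 7.4.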
Series [2] is described as follows: Intrinsic clearance in human hepatocytes assessed per million cells at 1 uM measured after 2 to 60 mins by LC-MS/MS analysis. Format: ADME, cell-based, Hepatocyte. The following applies: read-out: CLH.
A short description of series [3]: Passive apparent permeability across apical to basolateral side in human Caco2 cells at pH 6.5. In kind it is ADME, cell-based. The following applies: Caco-2, pH 6.5. The method in brief:
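Passive permeability across Caco-2 monolayers, measured in the A to B direction at pH 6.5.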

Series [4] is described as follows: Mutagenicity in Salmonella typhimurium TA98 in absence of rat S9 fraction by Ames test. Format: toxicity. The note with it: salmonella enterica subsp. enterica serovar typhimurium. The method in brief: (§1)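 Ames bacterial mutagenicity test in S. typhimurium TA98 and TA100. Run with and without metabolic activation by rat S9 fraction.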
On the technique in general: In the Ames test, an excess of revertant colonies over the control signals mutagenicity.

A short description of series [5]: Mutagenicity in Salmonella typhimurium TA100 in absence of rat S9 fraction by Ames test. In kind it is toxicity. The note with it: salmonella enterica subsp. enterica serovar typhimurium. In a few lines:
as §1

Series [6] concerns the target T1, Cytochrome P450 1A2 (Homo sapiens, UniProt P05177).
T1 sequence (P05177 whole entry): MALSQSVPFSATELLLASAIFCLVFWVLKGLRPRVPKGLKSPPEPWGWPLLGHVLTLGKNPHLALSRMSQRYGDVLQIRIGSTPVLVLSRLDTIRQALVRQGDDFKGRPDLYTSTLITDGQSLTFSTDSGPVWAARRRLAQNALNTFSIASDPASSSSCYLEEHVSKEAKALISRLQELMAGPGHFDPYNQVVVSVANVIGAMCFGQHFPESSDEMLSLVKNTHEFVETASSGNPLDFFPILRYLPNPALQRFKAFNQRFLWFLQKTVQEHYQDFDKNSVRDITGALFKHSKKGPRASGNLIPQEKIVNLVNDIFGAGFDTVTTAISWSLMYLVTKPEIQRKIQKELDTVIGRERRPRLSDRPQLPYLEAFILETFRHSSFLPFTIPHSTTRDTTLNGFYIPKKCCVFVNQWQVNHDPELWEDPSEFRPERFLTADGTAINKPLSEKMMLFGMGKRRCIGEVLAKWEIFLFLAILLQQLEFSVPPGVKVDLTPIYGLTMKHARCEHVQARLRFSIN
Put plainly: Inhibition of recombinant human CYP1A2 expressed in Escherichia coli using CEC as substrate by fluorescence assay. Format: ADME.

Series [7] concerns the target Cytochrome P450 2C9 (Homo sapiens, UniProt P11712). Put plainly: Inhibition of recombinant human CYP2C9 expressed in Escherichia coli using 7MFC as substrate by fluorescence assay. In kind it is ADME.
Series [8] addresses Cytochrome P450 2D6 (Homo sapiens, UniProt P10635). The series is described as follows: Inhibition of recombinant human CYP2D6 expressed in Escherichia coli using MAMC as substrate by fluorescence assay. Format: ADME.
Series [9] concerns the target Cytochrome P450 3A4 (Homo sapiens, UniProt P08684). The series is described as follows: Inhibition of recombinant human CYP3A4 expressed in Escherichia coli using BFC as substrate by fluorescence assay. Format: ADME.
Series [10] in a line: Protein binding in human plasma assessed as unbound fraction by equilibrium dialysis method. In kind it is ADME, cell-free. On the technique in general: In equilibrium dialysis only unbound substance equilibrates across the membrane.
The nature of series [11]: Protein binding in Sprague-Dawley rat plasma assessed as unbound fraction by equilibrium dialysis method. In kind it is ADME, cell-free.
Series [12] can be described thus: Inhibition of phospholipidosis in rat H42EC3 cells assessed as reduction in NBD-PE accumulation by SYTOX orange staining-based high content imaging analysis. Format: cell-based.
Series [13] has as its target Voltage-gated inwardly rectifying potassium channel KCNH2 (Homo sapiens, UniProt Q12809). Put plainly: Inhibition of human ERG by Ion-work assay.
The target in series [14] is T2, Potassium voltage-gated channel subfamily KQT member 1 (Homo sapiens, UniProt P51787).
T2 sequence (P51787 whole entry): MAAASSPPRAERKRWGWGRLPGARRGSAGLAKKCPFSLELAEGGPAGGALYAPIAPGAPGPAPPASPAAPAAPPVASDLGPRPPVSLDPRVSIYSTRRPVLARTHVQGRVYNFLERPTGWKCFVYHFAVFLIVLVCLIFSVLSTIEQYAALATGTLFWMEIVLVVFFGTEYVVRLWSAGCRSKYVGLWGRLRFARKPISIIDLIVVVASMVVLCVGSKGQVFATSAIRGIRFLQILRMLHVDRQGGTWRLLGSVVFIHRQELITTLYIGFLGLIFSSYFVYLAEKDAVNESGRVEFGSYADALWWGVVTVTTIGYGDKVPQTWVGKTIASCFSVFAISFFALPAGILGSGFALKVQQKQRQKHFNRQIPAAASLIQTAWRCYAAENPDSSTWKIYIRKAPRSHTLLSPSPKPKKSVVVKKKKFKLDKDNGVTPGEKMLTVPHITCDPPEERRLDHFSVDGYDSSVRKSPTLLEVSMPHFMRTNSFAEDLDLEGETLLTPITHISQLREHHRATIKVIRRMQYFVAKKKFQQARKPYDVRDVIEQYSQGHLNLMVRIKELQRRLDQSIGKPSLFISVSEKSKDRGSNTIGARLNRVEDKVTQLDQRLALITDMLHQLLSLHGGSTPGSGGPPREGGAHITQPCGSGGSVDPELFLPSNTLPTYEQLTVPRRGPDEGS
The series is described as follows: Inhibition of human Kv7.1 by Ion-work electrophysiology assay.

Series [15] addresses Potassium voltage-gated channel subfamily E member 1 (Homo sapiens, UniProt P15382). Put plainly: Inhibition of human KCNE1 by Ion-work electrophysiology assay.
Series [16] addresses T3, A-type potassium channel modulatory protein KCNIP2 (Homo sapiens, UniProt Q9NS61).
T3 sequence (Q9NS61 whole entry): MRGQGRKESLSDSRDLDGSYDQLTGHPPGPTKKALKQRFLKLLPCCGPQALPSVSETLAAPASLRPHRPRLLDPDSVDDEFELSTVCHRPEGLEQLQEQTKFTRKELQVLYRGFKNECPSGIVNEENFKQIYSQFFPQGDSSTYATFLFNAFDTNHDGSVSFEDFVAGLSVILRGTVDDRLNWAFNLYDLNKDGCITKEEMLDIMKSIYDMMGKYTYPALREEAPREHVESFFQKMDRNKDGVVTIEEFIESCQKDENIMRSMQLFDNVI
The series is described as follows: Inhibition of human KChip2.2 by Ion-work electrophysiology assay.

In series [17] the target is Sodium channel protein type 5 subunit alpha (Homo sapiens, UniProt Q14524). The series is described as follows: Inhibition of human NaV1.5 by Ion-work electrophysiology assay.
Sequence of Sodium channel protein type 5 subunit alpha (Q14524 whole entry): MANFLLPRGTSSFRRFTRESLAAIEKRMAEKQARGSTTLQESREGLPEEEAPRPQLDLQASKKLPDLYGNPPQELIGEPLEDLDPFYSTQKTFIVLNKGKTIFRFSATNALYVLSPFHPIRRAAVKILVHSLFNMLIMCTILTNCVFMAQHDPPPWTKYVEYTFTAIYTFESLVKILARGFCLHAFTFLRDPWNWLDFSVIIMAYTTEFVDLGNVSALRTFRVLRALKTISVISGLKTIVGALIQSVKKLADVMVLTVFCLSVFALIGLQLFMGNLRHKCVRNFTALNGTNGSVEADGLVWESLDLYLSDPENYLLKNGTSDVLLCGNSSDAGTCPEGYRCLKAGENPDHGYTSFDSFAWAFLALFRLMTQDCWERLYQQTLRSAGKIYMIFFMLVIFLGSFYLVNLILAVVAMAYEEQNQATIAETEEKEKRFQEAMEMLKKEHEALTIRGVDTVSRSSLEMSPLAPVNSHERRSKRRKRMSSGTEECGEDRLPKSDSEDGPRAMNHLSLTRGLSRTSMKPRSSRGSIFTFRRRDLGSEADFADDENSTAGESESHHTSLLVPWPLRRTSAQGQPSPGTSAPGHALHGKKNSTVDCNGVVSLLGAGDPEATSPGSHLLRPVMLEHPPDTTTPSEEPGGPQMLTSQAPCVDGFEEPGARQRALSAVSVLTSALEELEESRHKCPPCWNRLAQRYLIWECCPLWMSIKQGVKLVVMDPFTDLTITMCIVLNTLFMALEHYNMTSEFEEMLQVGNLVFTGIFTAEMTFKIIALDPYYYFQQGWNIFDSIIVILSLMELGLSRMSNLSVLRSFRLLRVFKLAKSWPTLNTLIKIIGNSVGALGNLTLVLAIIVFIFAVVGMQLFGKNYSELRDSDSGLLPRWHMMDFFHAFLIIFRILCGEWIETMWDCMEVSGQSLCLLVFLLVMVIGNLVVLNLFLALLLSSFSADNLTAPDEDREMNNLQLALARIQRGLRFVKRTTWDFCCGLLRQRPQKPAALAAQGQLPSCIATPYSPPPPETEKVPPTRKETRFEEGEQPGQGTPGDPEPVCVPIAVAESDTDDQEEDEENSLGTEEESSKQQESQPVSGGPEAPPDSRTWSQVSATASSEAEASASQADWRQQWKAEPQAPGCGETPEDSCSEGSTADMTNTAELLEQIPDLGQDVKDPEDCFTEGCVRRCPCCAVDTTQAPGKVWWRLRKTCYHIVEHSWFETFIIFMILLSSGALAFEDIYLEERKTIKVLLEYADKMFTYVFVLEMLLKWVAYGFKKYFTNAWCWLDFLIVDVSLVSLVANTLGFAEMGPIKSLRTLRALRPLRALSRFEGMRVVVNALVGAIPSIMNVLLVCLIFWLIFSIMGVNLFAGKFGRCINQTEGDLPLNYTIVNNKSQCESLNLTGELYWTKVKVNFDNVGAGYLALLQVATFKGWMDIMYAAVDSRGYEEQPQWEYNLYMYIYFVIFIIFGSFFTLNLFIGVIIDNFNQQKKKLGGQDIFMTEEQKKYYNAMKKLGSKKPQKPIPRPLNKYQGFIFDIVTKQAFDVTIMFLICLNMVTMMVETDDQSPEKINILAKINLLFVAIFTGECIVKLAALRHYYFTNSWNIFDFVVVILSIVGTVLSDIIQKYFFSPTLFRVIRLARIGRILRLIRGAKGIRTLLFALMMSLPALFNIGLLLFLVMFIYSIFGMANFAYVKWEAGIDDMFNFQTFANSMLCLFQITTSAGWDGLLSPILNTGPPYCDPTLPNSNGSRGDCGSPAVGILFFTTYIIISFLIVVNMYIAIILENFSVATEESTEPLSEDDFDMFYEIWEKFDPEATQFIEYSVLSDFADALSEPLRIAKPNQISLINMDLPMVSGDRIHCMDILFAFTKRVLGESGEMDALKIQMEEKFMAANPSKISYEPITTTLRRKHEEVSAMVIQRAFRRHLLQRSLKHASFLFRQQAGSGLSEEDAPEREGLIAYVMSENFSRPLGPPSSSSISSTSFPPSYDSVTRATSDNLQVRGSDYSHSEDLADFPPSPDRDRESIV

Sequence of Cytochrome P450 3A4 (P08684 whole entry): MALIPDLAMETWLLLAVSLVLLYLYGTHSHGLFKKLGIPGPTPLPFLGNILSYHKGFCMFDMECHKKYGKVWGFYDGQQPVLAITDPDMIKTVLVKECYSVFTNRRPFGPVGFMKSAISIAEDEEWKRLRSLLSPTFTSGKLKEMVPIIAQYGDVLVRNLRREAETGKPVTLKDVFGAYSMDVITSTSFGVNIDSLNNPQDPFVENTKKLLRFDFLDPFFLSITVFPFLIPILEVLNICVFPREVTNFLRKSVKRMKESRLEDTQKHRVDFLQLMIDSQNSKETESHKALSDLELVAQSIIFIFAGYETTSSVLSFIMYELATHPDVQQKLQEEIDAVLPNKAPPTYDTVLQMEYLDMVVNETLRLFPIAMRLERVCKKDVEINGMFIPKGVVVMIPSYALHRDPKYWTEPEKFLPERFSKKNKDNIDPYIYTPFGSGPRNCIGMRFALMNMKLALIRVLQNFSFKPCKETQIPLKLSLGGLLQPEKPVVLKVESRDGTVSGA
Sequence of Cytochrome P450 2D6 (P10635 whole entry): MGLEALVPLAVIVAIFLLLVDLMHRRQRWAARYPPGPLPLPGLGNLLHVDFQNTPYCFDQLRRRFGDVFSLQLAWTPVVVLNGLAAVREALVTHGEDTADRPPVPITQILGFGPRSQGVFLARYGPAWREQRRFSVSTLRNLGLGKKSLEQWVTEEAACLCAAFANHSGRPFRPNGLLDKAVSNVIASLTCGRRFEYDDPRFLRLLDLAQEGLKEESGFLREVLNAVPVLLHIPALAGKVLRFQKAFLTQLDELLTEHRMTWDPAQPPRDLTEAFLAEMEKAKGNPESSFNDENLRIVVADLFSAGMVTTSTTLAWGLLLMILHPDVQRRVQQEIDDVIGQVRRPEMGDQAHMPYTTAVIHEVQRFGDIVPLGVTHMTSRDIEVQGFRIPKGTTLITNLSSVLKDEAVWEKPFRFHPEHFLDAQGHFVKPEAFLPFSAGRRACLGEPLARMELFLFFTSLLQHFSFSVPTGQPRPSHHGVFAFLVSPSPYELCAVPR
Sequence of Voltage-gated inwardly rectifying potassium channel KCNH2 (Q12809 whole entry): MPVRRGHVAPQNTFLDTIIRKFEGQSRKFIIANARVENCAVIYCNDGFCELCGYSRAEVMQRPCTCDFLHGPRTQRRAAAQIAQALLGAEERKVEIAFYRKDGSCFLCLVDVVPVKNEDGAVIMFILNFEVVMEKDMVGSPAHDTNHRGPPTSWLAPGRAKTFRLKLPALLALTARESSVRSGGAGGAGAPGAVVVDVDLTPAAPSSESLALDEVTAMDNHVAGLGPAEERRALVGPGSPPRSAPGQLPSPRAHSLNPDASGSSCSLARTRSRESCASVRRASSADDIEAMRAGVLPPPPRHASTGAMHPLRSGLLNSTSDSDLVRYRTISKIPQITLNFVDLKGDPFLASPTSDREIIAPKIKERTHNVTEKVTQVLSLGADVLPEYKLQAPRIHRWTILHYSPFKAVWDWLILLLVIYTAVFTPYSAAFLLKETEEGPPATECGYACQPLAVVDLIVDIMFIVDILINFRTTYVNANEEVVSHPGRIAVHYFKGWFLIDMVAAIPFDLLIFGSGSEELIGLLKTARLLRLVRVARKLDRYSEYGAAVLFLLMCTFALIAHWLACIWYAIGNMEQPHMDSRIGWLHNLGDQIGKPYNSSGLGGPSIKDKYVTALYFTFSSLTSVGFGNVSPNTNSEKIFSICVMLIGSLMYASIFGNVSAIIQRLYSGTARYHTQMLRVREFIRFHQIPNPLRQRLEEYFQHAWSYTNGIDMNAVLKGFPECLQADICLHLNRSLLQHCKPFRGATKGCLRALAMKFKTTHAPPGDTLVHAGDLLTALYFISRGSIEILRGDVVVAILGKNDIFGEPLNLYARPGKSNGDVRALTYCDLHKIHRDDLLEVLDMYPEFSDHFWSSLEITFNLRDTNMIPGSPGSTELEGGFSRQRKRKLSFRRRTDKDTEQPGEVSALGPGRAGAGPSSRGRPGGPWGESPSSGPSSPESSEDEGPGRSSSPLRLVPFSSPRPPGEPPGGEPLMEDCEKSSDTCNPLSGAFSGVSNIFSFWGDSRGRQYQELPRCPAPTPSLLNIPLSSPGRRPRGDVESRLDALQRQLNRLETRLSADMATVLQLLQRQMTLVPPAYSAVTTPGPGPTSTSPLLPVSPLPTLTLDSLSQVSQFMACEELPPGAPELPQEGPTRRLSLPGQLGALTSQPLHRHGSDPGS
Sequence of Cytochrome P450 2C9 (P11712 whole entry): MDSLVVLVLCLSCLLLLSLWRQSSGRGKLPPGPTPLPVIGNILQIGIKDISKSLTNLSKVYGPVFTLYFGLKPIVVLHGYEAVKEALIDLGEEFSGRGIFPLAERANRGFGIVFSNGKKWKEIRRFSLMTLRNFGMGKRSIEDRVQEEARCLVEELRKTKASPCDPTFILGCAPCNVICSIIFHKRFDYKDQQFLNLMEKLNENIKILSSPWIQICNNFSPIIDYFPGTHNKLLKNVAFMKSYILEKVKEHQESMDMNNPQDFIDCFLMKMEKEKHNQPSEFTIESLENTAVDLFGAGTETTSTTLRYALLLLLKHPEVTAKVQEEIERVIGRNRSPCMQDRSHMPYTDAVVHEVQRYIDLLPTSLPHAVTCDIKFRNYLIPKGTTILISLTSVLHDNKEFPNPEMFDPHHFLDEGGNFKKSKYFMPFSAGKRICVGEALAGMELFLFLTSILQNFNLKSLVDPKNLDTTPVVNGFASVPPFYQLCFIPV

In turn, `Cc1cc(-c2ccc(C(=O)[C@@H]3CCCC[C@H]3C(=O)Nc3cnn4c3C(=O)NCC4)cc2)[nH]n1` yielded a logD at 2 h in series [1] of 2.9. Further, the hepatocyte CLint at 1 µM in [2] was determined as 4.2 µL/min/1e6 cells. Also, in series [3], the Papp A→B was 3.7 ×10⁻⁶ cm/s. Besides, the Activity entry in [4] and in [5] was “Non-Toxic” throughout. Moreover, the IC50 in [6] is over 20 µM; in series [7] it was over 20 µM; in [8], over 20 µM; in series [9] it was over 20 µM; in series [13], over 33 µM; in series [14], over 33 µM. The IC50 in [15], in series [16] and in series [17] was over 33 µM each time. Besides, the fraction unbound in series [10] is 0.053; in series [11], 0.024. In addition, the “inhibition (INH)” value in [12] was “Non-Toxic”.

Turning to `Cc1cc(-c2ccc(C(=O)[C@@H]3CCCC[C@H]3C(=O)Nc3cnn(C)c3S(N)(=O)=O)cc2)[nH]n1`, the logD at 2 h in [1] was 3.4. The hepatocyte CLint at 1 µM in [2] turned out to be 4.9 µL/min/1e6 cells. For the same compound, the Papp A→B in series [3] was 9 ×10⁻⁶ cm/s. The Activity entry in [4] and in series [5] was “Non-Toxic” throughout. Further, the 50% inhibitory concentration (IC50) was over 20 µM in series [6]; over 20 µM in series [7]; over 20 µM in series [8]; over 20 µM in [9]; over 33 µM in series [13]; over 33 µM in series [14]. Moreover, the IC50 in series [15], in [16] and in series [17] was over 33 µM throughout. In addition, the fraction unbound in series [10] stood at 0.031; in series [11] it was 0.014. The “inhibition (INH)” value in series [12] was “Non-Toxic”.

`Cc1cc(-c2ccc(C(=O)[C@@H]3CCCC[C@H]3C(=O)Nc3cnn(C)c3C(=O)NOC(C)(C)C)cc2)[nH]n1`: the logD at 2 h in [1] is 3.3. Moreover, the hepatocyte CLint at 1 µM in series [2] was 6 µL/min/1e6 cells. Moreover, in [3], the Papp A→B worked out at 14.7 ×10⁻⁶ cm/s. Moreover, the Activity entry in [4] and in [5] was “Non-Toxic” each time. Also, the IC50 in series [6] was over 20 µM; in series [7], over 20 µM; in series [8], over 20 µM; in series [9] it was over 20 µM; in [13] it was over 33 µM; in series [14], over 33 µM. In addition, the IC50 in series [15], in series [16] and in series [17] was over 33 µM throughout. Also, the figures for the fraction unbound in [10] and in [11] were 0.006 and under 0.0004, respectively. Moreover, the “inhibition (INH)” value in [12] was “Non-Toxic”.

Usually logD stands for the decadic logarithm of the distribution of all forms, ionised or not, between an organic phase and buffer at a given pH. Read a low logD as a more hydrophilic compound. The Papp A→B is how fast a substance crosses the layer from the apical side. Usually IC50 stands for the concentration at which inhibition is half-maximal. In general, fraction unbound refers to the share of the substance not bound to proteins or other matrix.
